Test [1] can be described thus: Inhibition of Wnt signaling in human A549 cells assessed as inhibition of […] expression after 24 hrs by Western blot analysis. The class given is cell-based. An outline of the steps:
(§1)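 A549 cells were seeded at 3 × 10^5 per 60 mm dish, grown 24 h, then given graded compound concentrations for 24 h. Lysis was in boiling SDS buffer, with BCA protein assay. 25–50 µg per lane was run on 8–15% SDS-PAGE and blotted to PVDF. Primary antibodies (1:1000–1:2000) went on overnight at 4 °C, then secondary and ECL read-out.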

The subject of test [2] is A549. In words: Inhibition of AKT/c-myc signaling in human A549 cells assessed as reduction in phospho-Rb level at 50 to 400 nM after 24 hrs by Western blot analysis. The class given is cell-based. In outline:
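A549 cells plated at 3 × 10^5 per 60 mm dish, grown 24 h, then exposed to a concentration series for 24 h. Lysed in boiling SDS sample buffer with NaF and orthovanadate; protein by BCA; 25–50 µg run on 8–15% SDS-PAGE, transferred to PVDF, blocked in 5% milk/PBST, primary antibodies overnight at 4 °C, secondary 1–2 h, ECL detection.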

A short description of test [3]: Inhibition of Wnt signaling in human A549 cells assessed as reduction in cyclin D1 protein expression at 50 to 400 nM after 24 hrs by Western blot analysis. The format is cell-based. An outline of the steps: as §1
The test system of test [4] is A549. In words: Cell cycle arrest in human A549 cells assessed as accumulation at G2/M phase at 400 nM after 24 hrs by flow cytometry (reference value: 22.84 %). The class given is functional.
Test [5] relates to A549. Kind of test: Cell cycle arrest in human A549 cells assessed as accumulation at S phase at 100 nM after 24 hrs by flow cytometry (reference value: 13.38 %). The class given is functional.

Calls of active or inactive are those of the source. No cut-off for these calls is given here.

Take `COc1ccc2c3c(c4cc(OC)c(OC)cc4c2c1)C[C@@]1(CO)CCCN1C3`: the inhibition entry in test [1] is “Dose-dependent effect”. Moreover, the inhibition entry (in the test on A549 [2]; in test [3]) was “Active” each time. In addition, the Activity with A549 [4] is on record as 20.41%; with A549 [5] it was 10.78%.
